# Source: PubChem (several laboratories)
# Most compounds without a hit are left out; they make up all but 2.9% or so of the library.
# ATG4B inh: ATG4B protease inhibitors, primary screen, biochemical, fluorescence, uHTS; Cysteine protease ATG4B (Homo sapiens), Q9Y4P1; ATG4B cleavage of LC3-PLA2, NBD-HPC fluorescence, 1 h; inhibition, % at 8.33 µM; 340,000 compounds, 0.51% hits; AID 504462, 2011; in the data active means inhibition above about 40%
# Target sequence (Q9Y4P1 whole entry, looked up): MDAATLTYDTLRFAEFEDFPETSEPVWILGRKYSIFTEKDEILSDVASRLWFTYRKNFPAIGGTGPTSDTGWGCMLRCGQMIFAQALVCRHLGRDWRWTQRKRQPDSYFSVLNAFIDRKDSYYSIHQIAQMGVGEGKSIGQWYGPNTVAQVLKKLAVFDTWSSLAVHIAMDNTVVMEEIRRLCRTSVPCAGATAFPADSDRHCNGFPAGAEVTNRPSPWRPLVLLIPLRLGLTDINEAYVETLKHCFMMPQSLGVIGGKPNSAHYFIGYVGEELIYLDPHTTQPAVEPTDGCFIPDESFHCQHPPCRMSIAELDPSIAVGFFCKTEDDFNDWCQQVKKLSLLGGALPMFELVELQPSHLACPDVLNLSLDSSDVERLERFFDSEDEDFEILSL
# B2AR ag: beta2AR agonists driving receptor internalization, primary screen, cell-based, FAP fluorogen, flow cytometry; 340,000 compounds, 0.43% hits; Beta-2 adrenergic receptor (Homo sapiens), P07550; response, % (concentration not given with the values); Am2.2-beta2AR cells;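 active means response above a set limit, near 3 SD of response in nonfluorescent compounds, cut at about 42% in these data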
# MEKK3 PB1 HTS: modulators of MEKK3-MEK5 PB1 binding, primary screen, biochemical, wildtype MEKK3, multiplex bead flow cytometry, Alexa488-MEK5; Mitogen-activated protein kinase kinase kinase 3 (Homo sapiens), Q99759; 290,000 compounds, 1.4% hits; AID 1529, 2009; binding response (% of control), % at 10 µM; bead-based flow cytometry, Alexa488-MEK5 binding to MEKK3; actives lie on both sides; 0 = blocked by unlabeled MEK5, 100 = vehicle;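 active means binding response more than 3 SD above or below the average of its plate-row segment, actives on both sides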;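 further: Alexa488 bead fluorescence after subtracting the streptavidin-only scavenger bead signal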
# MEKK2 mut-MEK5: MEK5 binding signal on mutant MEKK2 PB1, primary screen, biochemical, multiplex bead flow cytometry, Alexa488-MEK5 | 290,000 compounds, 0.35% hits | AID 1530, 2009 | Alexa488-MEK5 binding to MEKK2 mutant | percent response, % at 10 µM; in the data active means percent response above about 24%, passing the limit was not always enough
# MEKK2 WT-MEK5: modulators of MEK5 binding to wildtype MEKK2, primary screen, biochemical, multiplex bead flow cytometry, Alexa488-MEK5; Mitogen-activated protein kinase kinase kinase 2 (Homo sapiens), Q9Y2U5; Alexa488-MEK5 binding to MEKK2 WT; actives lie on both sides; binding response (% of control), % at 10 µM; 290,000 compounds, 1.1% hits; AID 1531, 2009; in the data active means binding response below about 67% or above about 130%
# Dynein transport: inhibitors of GR-EGFP nuclear translocation, primary screen, dynein cargo transport inhibitor project, imaging, high-content, 3617.4 mouse cells | test concentration mostly 20 µM; stimulated with dexamethasone, 1 µM; stronger effect = lower value | z-score, hits read low | 220,000 compounds, 0.47% hits | AID 1381, 2008;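 active means plate z-score of nuclear minus cytoplasmic receptor signal below a set negative limit, without overly bright fluorescence or cell loss, cut at about -3.5 in these data, passing the limit was not always enough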;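 further: z-score of nuclear minus cytoplasmic ring GR-EGFP intensity difference per well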
#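 Schedule: 48 h induction, then 1 h compound, then 30 min agonist, 37 °C. Buffer or medium: tetracycline-free induction medium containing charcoal-stripped FBS. Reagent: 1.0 µM final dexamethasone stimulus. Evaluation: nuclear versus cytoplasmic GR-EGFP signal, averaged per well. Signal: high-content fluorescence imaging after fixation.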
# ATG4B confirm: ATG4B protease inhibitors, retest, confirmation, biochemical, fluorescence, single concentration. ATG4B protease fluorescent substrate cleavage assay. 320 compounds, 92% hits. shares compounds with ATG4B inh. inhibition, % at 8.33 µM; in the data active means inhibition above about 39%
# PLA2 ctr: PLA2 enzyme inhibition, counter-screen for ATG4B inhibitor project, biochemical, single concentration, uHTS hits; AID 588402, 2011; inhibition, % at 8.33 µM; 1,600 compounds, 66% hits; purified PLA2, NBD-C6-HPC fluorescence, 45 min; shares compounds with ATG4B inh; in the data active means inhibition above about 50%
# Target sequence (P04054 whole entry, looked up): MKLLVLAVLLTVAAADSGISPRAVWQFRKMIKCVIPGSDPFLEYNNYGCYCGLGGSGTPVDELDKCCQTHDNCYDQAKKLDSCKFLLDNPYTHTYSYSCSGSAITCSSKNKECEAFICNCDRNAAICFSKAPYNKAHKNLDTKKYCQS
# Starred values were filed as active, the others as inactive; . = no result given.
SMILES,ATG4B inh,B2AR ag,MEKK3 PB1 HTS,MEKK2 mut-MEK5,MEKK2 WT-MEK5,Dynein transport,PLA2 ctr,others
O=C(NCCCN1CCOCC1)c1ccc2c(=O)n(-c3ccc(F)c(Cl)c3)c(=S)[nH]c2c1,-3,5,103,3,106,.,.,
Cn1c(C(=O)N2CCc3ccccc3C2)cc2oc3ccccc3c21,59*,-23,103,3,107,-1.5,64*,
N#CC1=C(S)N(c2ccccc2)C(c2ccc(-c3ccccc3Cl)o2)NC1=O (stereo not drawn),66*,4,108,-1,96,-1.6,74*,
O=C1N[C@@H](c2ccccc2)COC(=O)[C@@H](Cc2ccc(F)cc2)C/C=C\C[C@@H]1CC(=O)N(CCO)Cc1ccccc1,50*,11,.,.,.,.,54*,
Cc1ccc(C)c(OCCCN2CCc3ccccc3C2)c1,-2,-7,98,7,117,.,.,
COc1c(C(=O)Nc2nnc(C3CC3)s2)csc1Cl,9,-11,106,10,114,.,.,
O=c1[nH]c(Nc2ccccc2)cc2ccccc12,40,-25,100,3,101,-0.8,-6,ATG4B confirm=75*
Cc1cc(C(=O)COC(=O)c2nn(C)c(=O)c3ccccc23)c(C)n1C,8,-6,.,.,.,.,.,
Cc1nn(CC(=O)NCc2ccc(Cl)cc2)c(C)c1[N+](=O)[O-],7,0,99,-1,99,-0.43,.,
NC(=O)[C@@H]1CCCCNc2c(F)cc([N+](=O)[O-])cc2C(=O)N[C@@H](CCCN=C(N)N)C(=O)NCC(=O)N1,5,-3,104,7,108,-0.36,.,
CC(=O)c1ccccc1NC(=O)COc1ccc(N(C)S(=O)(=O)c2ccc(C)c(C)c2)cc1,85*,1,.,.,.,.,28,
CN1C(C(=O)NCc2cccc(C(F)(F)F)c2)CC2Cn3c(nc4cc5ccccc5cc43)C21 (stereo not drawn),2,0,96,2,95,1.2,.,
O=C1CC(N2CCN(c3ccccc3)CC2)C(=O)N1c1ccc2c(c1)OCO2 (stereo not drawn),-6,-4,96,-8,96,-0.58,.,
CCNc1nc(CSc2ccccc2)nc2sc(C)c(C)c12,45*,7,99,12,99,-0.019,47,ATG4B confirm=61*
COC(=O)C(C)(C)ONC(=O)Nc1ccccc1[N+](=O)[O-],-6,3,92,-6,94,0.51,.,
CCOc1ccc2nc(SCC(=O)NC3CCCc4ccccc43)sc2c1 (stereo not drawn),50*,-8,93,-4,97,-0.16,44,
O=C1NC(=S)S/C1=C\c1cc2ccccc2nc1N1CCCCC1,65*,9,99,3,100,-0.034,79*,
Cc1cccc(Cc2cnc(NC(=O)c3ccc(C)o3)s2)c1,47*,-9,111,4,114,-0.099,63*,
COC(=O)C(Sc1nc(C)cc(C)c1C#N)c1ccccc1 (stereo not drawn),50*,6,105,1,101,-0.42,56*,
C[C@H]1CN([C@@H](C)CO)C(=O)c2cc(NC(=O)NC3CCCCC3)ccc2O[C@H]1CN(C)C(=O)Nc1ccc(C(F)(F)F)cc1,62*,2,.,.,.,.,74*,
NC(=O)COc1ccc(Nc2nnc(-c3ccc(O)cc3)c3ccccc23)cc1,57*,-1,89,-15,87,-0.0066,69*,
COc1ccc(Cl)cc1N/C(N)=N/c1nc(CSc2ccc(C)cc2)cc(=O)[nH]1,-3,0,104,2,103,0.7,.,
S=c1[nH]nc(CSCc2ccccc2Cl)n1C1CCCCC1,55*,7,95,-4,94,0.3,63*,
Clc1ccc(-n2c(SCc3nc4ccccc4[nH]3)nnc2-c2ccncc2)cc1,-9,-1,101,5,104,-0.83,.,
O=C(C1=C(c2ccccc2)C(=O)c2ccccc2C1=O)c1ccccc1,45*,24,101,-1,97,-1.1,51*,
SMILES,ATG4B inh,B2AR ag,MEKK3 PB1 HTS,MEKK2 mut-MEK5,MEKK2 WT-MEK5,Dynein transport,PLA2 ctr,others
CCOc1ccccc1N=C1SCC(C)N1C(=O)C1CCN(c2ncnc3sc(C)c(C)c23)CC1 (stereo not drawn),6,0,.,.,.,.,.,
O=C(CSc1nnc(-c2cc3ccccc3cc2O)n1Cc1ccco1)N1CCc2ccccc2C1,41*,20,96,-11,86,0.26,54*,
S=C(NCc1ccccc1)Nc1ccc(Oc2ccccc2)cc1,57*,-5,97,0,103,.,67*,
CC(C)c1ccc2c(c1)C(c1cccs1)=NNC(c1ccncc1)=N2,-5,-5,105,-2,102,-0.18,.,
COc1ccc(OCCN2CCCC2)cc1Nc1nnc(Cl)c(Nc2ccccc2S(C)(=O)=O)n1,1,12,.,.,.,.,.,
COCCCNC(=O)CN(CCc1ccccc1)S(=O)(=O)c1ccccc1,-6,-2,102,-1,91,-0.44,.,
COc1cccc(C2c3[nH]c4ccccc4c3CCN2Cc2cccn2-c2ncccn2)c1 (stereo not drawn),7,4,107,0,104,-0.76,.,
CN(C)c1ccnc(Oc2ccc(C(C)(C)C)cc2)c1C#N,75*,10,103,3,104,1.4,80*,
COc1ccc2nc(N/C(N)=N/C(=S)Nc3ccccc3)nc(C)c2c1,36,3,100,-8,91,-0.6,.,
COc1cc2c(cc1N)-c1ccc(N)cc1C2,4,2,.,.,.,.,.,
Cc1ccc(-n2nnnc2SCC(=O)N2CCc3ccccc3C2)c(C)c1,44*,-2,97,5,97,-0.57,46,
CC(C)(C)C(=O)NCCCc1nc2ccccc2n1CCCOc1ccc(Cl)cc1,-27,5,110,6,111,-0.3,.,
O=C(O)c1ccccc1NS(=O)(=O)c1ccc(NN=Cc2ccccc2F)c([N+](=O)[O-])c1,40,3,.,.,.,.,.,
